Screening results: PubChem BioAssay, The Scripps Research Institute Molecular Screening Center
ASAP1 GAP inh – inhibitors of human ASAP1 ArfGAP activity, primary screen, biochemical, fluorescence polarization; Arf-GAP with SH3 domain, ANK repeat and PH domain-containing protein 1 (Homo sapiens), …; ASAP1-stimulated ARF1 GTP hydrolysis, GDP FP detection; inhibition, % at 16.5 µM; hit rate 0.19% among 360,000; AID 624377, 2012; in the data active means inhibition above about 25%;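 further: 0% = vehicle with enzyme and substrate and 100% = no enzyme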
PLC-beta3 inh – human PLC-beta3 inhibitors, primary screen, biochemical, fluorescence. Purified PLC-beta3, fluorogenic substrate. inhibition, % at 12.2 µM. hit rate 0.18% among 370,000; in the data active means inhibition above about 11%;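 further: 0% = median of compound wells on plate and 100% = full blocker control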
PLC-gamma1 inh – PLC-gamma1 enzyme inhibitors, primary screen, biochemical, fluorescence, purified enzyme; inhibition, % at 12.2 µM; fluorogenic substrate; 1-phosphatidylinositol 4,5-bisphosphate phosphodiesterase gamma-1 (Homo sapiens), P19174; hit rate 0.84% among 370,000; in the data active means inhibition above about 9.5%
ARFGAP1 inh – inhibitors of rat ARFGAP1 GAP activity, primary screen, biochemical, fluorescence polarization, GDP tracer. ADP-ribosylation factor GTPase-activating protein 1 (Rattus norvegicus), Q62848. Arfgap1-stimulated ARF1 GTP hydrolysis, GDP FP detection. inhibition, % at 16.5 µM. hit rate 0.26% among 360,000;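 active means inhibition above a per-plate limit, mean inhibition of low control wells plus 3 SD, cut at about 25% in these data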;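 further: 0% = DMSO wells with enzyme and 100% = wells lacking Arfgap1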
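Repeats: one replicate per compound; assay system: rat Arfgap1 catalytic domain, aa 1-136; times: enzyme reaction 120 min at 25 °C after 20 min preincubation; detection: FP of antibody-bound GDP Alexa 633 tracer, ex 620/em 688 nm; benchmarks: high control wells lacking Arfgap1, low control full reaction with DMSO; reagent: human ARF1(Δ1-17)-GTP substrate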
HGIII-sPLA2 inh – human group III sPLA2 inhibitors, primary screen, biochemical, QFRET, BODIPY PC-A2 liposome substrate. Group 3 secretory phospholipase A2 (Homo sapiens), Q9NZ20. QFRET BODIPY PC-A2 liposome hydrolysis, fluorescence. inhibition, % at 12.2 µM. hit rate 0.56% among 370,000. AID 743126, 2013;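 active means inhibition above mean plus 3 SD of compounds lying within the high and low control bounds, cut at about 19% in these data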;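 further: 0% = median of test compound wells and 100% = no enzyme DMSO wells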
sPLA2 confirm – human group III sPLA2 inhibitors, confirmation, biochemical, QFRET, triplicate | shares compounds with HGIII-sPLA2 inh | recombinant hGIII-sPLA2, BODIPY PC-A2 QFRET fluorescence | inhibition, % at 12.2 µM | hit rate 34% among 2,000 | AID 743280, 2014;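 active means mean inhibition across triplicates above the hit cutoff set in the earlier primary screen, cut at about 19% in these data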;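 further: 0% = enzyme with DMSO and 100% = DMSO wells lacking enzyme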
BODIPY interf – 535nm fluorescence optical interference, confirmation, artefact control for HGIII-sPLA2 inhibitor project, biochemical, QFRET. shares compounds with HGIII-sPLA2 inh. BODIPY FL product fluorescence interference. inhibition, % at 12.2 µM. hit rate 8.5% among 2,000;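 active means average inhibition above the solvent-only control mean plus 3 SD, cut at about 6% in these data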;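 further: 0% = DMSO with substrate plus product and 100% = DMSO with substrate alone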
535nm interf DR – 535nm fluorescence optical interference, dose response, artefact control for HGIII-sPLA2 inhibitor project, biochemical, QFRET; shares compounds with HGIII-sPLA2 inh; BODIPY FL product fluorescence interference, cell-free; IC50, µM; 240 tested, under 10 active;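 active means IC50 at or below 10 µM; inactive means IC50 above 10 µM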
Active calls of the source: *. Most compounds without a hit are left out; they make up all but 1.9% or so of the library.

What do the screens show for `CC(=O)N(C)c1ccc(N2CCOCC2)c2c1C(=O)c1ccccc1C2=O`?
ASAP1 GAP inh: -8; PLC-beta3 inh: -1; PLC-gamma1 inh: 4; ARFGAP1 inh: 2; HGIII-sPLA2 inh: -3

How did COc1cc(OC)cc(-c2c(-c3cccs3)c3cc(-c4cccc5[nH]ccc45)ccc3n2C)c1 do in these assays?
ASAP1 GAP inh: 7; PLC-beta3 inh: -449; PLC-gamma1 inh: -321; ARFGAP1 inh: 14; HGIII-sPLA2 inh: 29*; sPLA2 confirm: 16; BODIPY interf: 9.8*

What do the screens show for `NCCNc1ccc(C(=O)N2c3ccccc3Sc3ccccc32)cc1[N+](=O)[O-]`?
ASAP1 GAP inh: -1; PLC-beta3 inh: -4; PLC-gamma1 inh: 7; ARFGAP1 inh: 8; HGIII-sPLA2 inh: 20*; sPLA2 confirm: 24*; BODIPY interf: -27

Results for C[C@H](CO)N1C[C@H](C)[C@@H](CN(C)S(=O)(=O)c2cn(C)cn2)Oc2ccc(NC(=O)C3CCCCC3)cc2C1=O ?
ASAP1 GAP inh: -3; PLC-beta3 inh: 1; PLC-gamma1 inh: -2; ARFGAP1 inh: 3; HGIII-sPLA2 inh: 21*; sPLA2 confirm: -1; BODIPY interf: -14

How did NC(N)=NC(=S)Nc1ccc(Cl)cc1 do in these assays?
ASAP1 GAP inh: 7; PLC-beta3 inh: -5; PLC-gamma1 inh: 4; ARFGAP1 inh: 5; HGIII-sPLA2 inh: 21*; sPLA2 confirm: 18; BODIPY interf: -4

Results for Cc1ccc(NC(=O)N2CCCC2C(=O)NCc2cccs2)cc1 (stereo not given) ?
ASAP1 GAP inh: -12; PLC-beta3 inh: 8; PLC-gamma1 inh: 3; ARFGAP1 inh: 3; HGIII-sPLA2 inh: 7

Results for Cc1cc2nc(C)c(=O)n(C)c2cc1C ?
ASAP1 GAP inh: -3; PLC-beta3 inh: -98; PLC-gamma1 inh: -88; ARFGAP1 inh: 3; HGIII-sPLA2 inh: 23*; sPLA2 confirm: 6; BODIPY interf: -8

What do the screens show for `COC(=O)[C@]12C[C@H](CC(=O)N3CCC(c4ccccc4)CC3)C(=O)N(CCc3ccc(OC)c(OC)c3)C1=C[C@H](C(C)C)O[C@@H]2C1CC1`?
PLC-beta3 inh: -2; PLC-gamma1 inh: 1; HGIII-sPLA2 inh: -4

What do the screens show for `COc1ccc(C(=O)NC(Oc2ccccc2)C(Cl)(Cl)Cl)cc1` (stereo not given)?
ASAP1 GAP inh: 2; PLC-beta3 inh: 3; PLC-gamma1 inh: -1; ARFGAP1 inh: 0; HGIII-sPLA2 inh: 21*; sPLA2 confirm: 14; BODIPY interf: -1

How did CN(C)c1ccc(NC(=O)Nc2nc(C(N)C3CCCCC3)cs2)cc1 (stereo not given) do in these assays?
ASAP1 GAP inh: 12; PLC-beta3 inh: -9; PLC-gamma1 inh: -1; ARFGAP1 inh: 3; HGIII-sPLA2 inh: 20*; sPLA2 confirm: 23*; BODIPY interf: -7

What do the screens show for `Cn1c(=O)c(=O)n(C)c2cc(N3CCCCC3)c(NS(=O)(=O)c3ccc([N+](=O)[O-])cc3)cc21`?
ASAP1 GAP inh: -4; PLC-beta3 inh: -176; PLC-gamma1 inh: -113; ARFGAP1 inh: -2; HGIII-sPLA2 inh: 21*; sPLA2 confirm: 12; BODIPY interf: -3

Results for CN(c1ccccc1)c1ccc(/C=C(\CCC(=O)O)c2nc3ccccc3s2)cc1[N+](=O)[O-] ?
ASAP1 GAP inh: 2; PLC-beta3 inh: -12; PLC-gamma1 inh: -3; ARFGAP1 inh: -29; HGIII-sPLA2 inh: -2

What do the screens show for `CC(C)(C)NC(=S)N1CCC2CC1c1cc(-c3ccc4c(c3)OCO4)ccc12` (stereo not given)?
ASAP1 GAP inh: -6; PLC-beta3 inh: 0; PLC-gamma1 inh: -2; ARFGAP1 inh: 12; HGIII-sPLA2 inh: 22*; sPLA2 confirm: 5; BODIPY interf: -18

How did NC(=S)NN=C(c1ccccc1)c1ccccc1 do in these assays?
ASAP1 GAP inh: -4; PLC-beta3 inh: -3; PLC-gamma1 inh: 2; ARFGAP1 inh: -4; HGIII-sPLA2 inh: 19*; sPLA2 confirm: 22*; BODIPY interf: -4

Results for CC(C)(C)c1ccc(C(=O)Nc2cc(Cl)ccc2C(=O)O)cc1 ?
PLC-beta3 inh: -7; PLC-gamma1 inh: -4; HGIII-sPLA2 inh: -34

What do the screens show for `COc1ccc(C(=O)NC(=S)NNC(=O)c2ccccc2C)cc1`?
ASAP1 GAP inh: 8; PLC-beta3 inh: -10; PLC-gamma1 inh: -1; ARFGAP1 inh: 3; HGIII-sPLA2 inh: 25*; sPLA2 confirm: 29*; BODIPY interf: -1

Results for O=S(=O)(NNc1ncc(C(F)(F)F)cc1Cl)c1ccc(F)cc1F ?
ASAP1 GAP inh: 1; PLC-beta3 inh: 1; PLC-gamma1 inh: 4; ARFGAP1 inh: -2; HGIII-sPLA2 inh: 27*; sPLA2 confirm: 30*; BODIPY interf: 29*

How did COc1cccc(C(=O)Nc2c[nH]c(=O)[nH]c2=O)c1 do in these assays?
ASAP1 GAP inh: -3; PLC-beta3 inh: -6; PLC-gamma1 inh: 0; ARFGAP1 inh: 9; HGIII-sPLA2 inh: 21*; sPLA2 confirm: 3; BODIPY interf: -5

What do the screens show for `CCN(CC)c1ccc(/C=N/O)cc1`?
ASAP1 GAP inh: -3; PLC-beta3 inh: -12; PLC-gamma1 inh: -2; ARFGAP1 inh: 5; HGIII-sPLA2 inh: 3

What do the screens show for `CCN1CCN(Cc2ccc(NC(=O)c3ccc(C)c(NC(=O)C(=O)c4c[nH]c5ccccc45)c3)cc2C(F)(F)F)CC1`?
ASAP1 GAP inh: 10; PLC-beta3 inh: -9; PLC-gamma1 inh: -10; ARFGAP1 inh: 11; HGIII-sPLA2 inh: -30

How did COc1ccc([C@H]2OC(=O)C[C@H]2C(=O)N2CCN(c3ccccc3Cl)CC2)cc1OC do in these assays?
PLC-beta3 inh: 5; PLC-gamma1 inh: -3; HGIII-sPLA2 inh: -4

How did NC(Cc1ccc(C(F)(F)F)cc1)c1csc(Nc2nncc3ccccc23)n1 (stereo not given) do in these assays?
ASAP1 GAP inh: 2; PLC-beta3 inh: -84; PLC-gamma1 inh: -50; ARFGAP1 inh: 15; HGIII-sPLA2 inh: 21*; sPLA2 confirm: 2; BODIPY interf: -3

How did C[C@@H]1CN([C@H](C)CO)C(=O)c2cc(NC(=O)Nc3ccccc3)ccc2O[C@@H](C)CCCCO[C@H]1CN(C)S(=O)(=O)c1ccc(F)cc1 do in these assays?
PLC-beta3 inh: 2; PLC-gamma1 inh: 0; HGIII-sPLA2 inh: -48
